≈ marks a conversion by molar mass, not a printed value.
Assays:
Format in all cases: functional, cell-based
Bel-7402 = test: Cytotoxicity against human Bel7402 cells after 48 hrs by MTT assay; conditions: Bel-7402, 48 h
In short: (§1)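 Cells kept in RPMI-1640 with 10% FBS, penicillin and streptomycin, at 37 °C under 5% CO2. Seeded at 2000/mL and grown 24 h, then given serial dilutions (100 to 1 μg/mL; DMSO stock diluted in medium). Vehicle control was 0.1% DMSO. After 48 h, MTT added for 4 h. Formazan dissolved in acid-isopropanol and read at 570 nm. Run in triplicate.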

HL-60 = test: Cytotoxicity against human HL60 cells after 48 hrs by MTT assay; conditions: HL-60, 48 h; in short: as §1
U-937 = test: Cytotoxicity against human U937 cells after 48 hrs by MTT assay; conditions: U-937, 48 h; in short: as §1
HeLa = test: Cytotoxicity against human HeLa cells after 48 hrs by MTT assay; in short: as §1

| SMILES | IC50 (Bel-7402) | IC50 (HL-60) | IC50 (U-937) | IC50 (HeLa) |
| --- | --- | --- | --- | --- |
| CCCCCCCCCCCC1=C(O)C(=O)c2c(oc3c(CCCCCCCCCCC)c(O)c(OC)cc23)C1=O | > 100 µg/mL | > 100 µg/mL | > 100 µg/mL | > 100 µg/mL |
| CCCCCCCCCc1cc(O)cc(O)c1OC | > 100 µg/mL | > 100 µg/mL | > 100 µg/mL | > 100 µg/mL |
| CCCCCCCCCCCC1=C(O)C(=O)c2c(oc3cc(OC)c(O)c(CCCCCCCCCCC)c23)C1=O | > 100 µg/mL | > 100 µg/mL | > 100 µg/mL | > 100 µg/mL |
| COc1cc2c(c(OC)c1OC)-c1ccc(OC)c(=O)cc1[C@@H](NC(C)=O)CC2 [COLCHICINE] | 0.4 µg/mL (≈ 1 µM) | – | 0.1 µg/mL (≈ 0.25 µM) | – |
| CCCCCCCCCCCC1=C(OC(C)=O)C(=O)C=C(OC)C1=O | > 100 µg/mL | > 100 µg/mL | > 100 µg/mL | > 100 µg/mL |
| CCCCCCCCCCCC1=C(O)C(=O)c2c(CCCCCCCCCCC)cc(O)cc2C1=O | > 100 µg/mL | > 100 µg/mL | > 100 µg/mL | > 100 µg/mL |
| CCCCCCCCCCCC1=CC(=O)C=C(OC)C1=O | > 100 µg/mL | > 100 µg/mL | > 100 µg/mL | > 100 µg/mL |
| CCCCCCCCCCCC1=C(O)C(=O)C=C(OCC)C1=O | 2.7 µg/mL (≈ 8.37 µM) | 2.5 µg/mL (≈ 7.75 µM) | 1.3 µg/mL (≈ 4.03 µM) | 3.9 µg/mL (≈ 12.1 µM) |
| CCCCCCCCCCCC1=C(O)/C(=C2\C(=O)Oc3c2cc(OC)c(O)c3CCCCCCCCCCC)OC1=O | > 100 µg/mL | > 100 µg/mL | > 100 µg/mL | > 100 µg/mL |
| CCCCCCCCCCCC1=C(O)C(=O)C=C(OC)C1=O [5-O-METHYLEMBELIN] | 3.6 µg/mL (≈ 11.7 µM) | 3 µg/mL (≈ 9.73 µM) | 1.5 µg/mL (≈ 4.86 µM) | 9 µg/mL (≈ 29.2 µM) |
